In brackets after ≈: the same amount, converted by molar mass.

Our source for the MIC values is article PMC11382152 (The Journal of Organic Chemistry, 2024).

Common to all, as to assay: MIC assay
What all share (type): cell-based

Test [1] has as its system Staphylococcus epidermidis ATCC 14990. The conditions noted are these: ATCC14990. The gist of the method: (§1)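 Test compounds were prepared as trifluoroacetate salts and assayed for MIC against a Gram-positive panel: B. subtilis, S. epidermidis, MSSA and MRSA. E. coli served as the Gram-negative negative-control organism. The natural parent peptide and vancomycin served as positive controls.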

Test [2] has as its system Bacillus subtilis ATCC 6051. The conditions noted are these: ATCC6051. The essentials: as §1
Test [3] has as its system Escherichia coli ATCC 10798. The conditions noted are these: ATCC10798. The gist of the method: as §1

In the case of `CN[C@H](CC(C)C)C(=O)N[C@H]1C(=O)N[C@@H](CC(N)=O)C(=O)N[C@H]2C(=O)N[C@H]3C(=O)N[C@H](C(=O)N[C@H](C(=O)O)c4cc(O)cc(O)c4-c4cc3ccc4O)[C@H](O)c3ccc(c(Cl)c3)Oc3cc2cc(c3O[C@@H]2O[C@H](CO)[C@@H](O)[C@H](O)[C@H]2O[C@H]2C[C@](C)(N)[C@H](O)[C@H](C)O2)Oc2ccc(cc2Cl)[C@H]1O` [vancomycin], the MIC in test [1] is 2 µg/mL (≈ 1.38 µM); in test [2] it was 0.125 to 0.25 µg/mL (≈ 0.0863 to 0.173 µM); in test [3] it was greater than 32 µg/mL.

As a reminder, the MIC is the lowest concentration that inhibits growth of the organism.
